Here are results for 71 compounds from ChEMBL document CHEMBL4513216, “Probing the Open Global Health Chemical Diversity Library for Multistage-Active Starting Points for Next-Generation Antimalarials” (ACS Infect Dis, 2020).

SMILES strings stand for the structures.

The nature of the data set: Toxicity liver stage against HepG2, at 10uM. Format: cell-based. Also noted: test concentration 10 uM, cell line HepG2-A16-CD81EGFP. Particulars: human, HepG2-A16-CD81EGFP cells; read-out: INHIBITION
In outline: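 Uninfected HepG2-A16-CD81EGFP cells, 3 × 10^3 per well, 1536-well, plated on prespotted compound at 10 μM final, parasite-free screening media added to match infected plates; puromycin 10 μM positive, DMSO 0.5% negative; run in parallel with 48 h PbLuc assay at 37 °C, 5% CO2; viability by CellTiter-Glo luminescence, normalized to controls.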
As to `Cn1ccnc1CN1C(=O)CO[C@H]2CN(Cc3ccc(F)c(F)c3)C[C@H]21`, the cytotoxicity at 10 µM was -2.83%. As for `COc1ccc(CN2CCOC[C@H](Oc3cccnc3)C2)cc1`, the figure is -4.03%.

As to `COc1ccc(CNC[C@H]2Cn3ccnc3CO2)cn1`, the cytotoxicity at 10 µM is 8.73%. Then `CCN(CC)S(=O)(=O)c1ccc2c(c1)N(Cc1ccncc1)C(=O)CS2`, with -5.62%; and `O=C(Nc1cnc(Oc2ccccc2)nc1)C1CC1`, with 0.174%. Regarding `Cc1ccc(C(=O)NCCn2nc(-n3cncn3)ccc2=O)c(C)c1`, the cytotoxicity at 10 µM is -1.25%. `CS(=O)(=O)NCc1cncc2c1CCN(C(=O)c1ccccn1)C2`: the cytotoxicity at 10 µM was 0.734%. As for `O=C(c1ccco1)N1Cc2nccn2CC(Cn2ncccc2=O)C1` (stereo unspecified), the figure is 5.09%; as for `O=C(c1cnccn1)N1CCC2(CCN(Cc3ccsc3)CC2)CC1`, 1.2%; as for `O=C(O)[C@H]1OCC(=O)N(Cc2cccc(F)c2)[C@@H]1c1ccc(Cl)cc1`, 8.9%. Then `CN1C[C@@H](C(=O)NC(C)(C)C)[C@@]2(CCc3ccccc3C(=O)N2)C1`, with -3.79%. Then `Cc1cnc(CC2COCCN(C(=O)CN3CCOCC3)C2)cn1` (stereo unspecified), with 9.07%.

`Cc1c(CN2CCCC(O)C2)[nH]c2ccc(F)cc12` (stereo unspecified): the cytotoxicity at 10 µM stood at 9.35%. Turning to `Cc1cc(Oc2ccccc2)nc(C2CCCCN2)n1` (stereo unspecified), the cytotoxicity at 10 µM was -2.64%. Then `CC(C)S(=O)(=O)N1C[C@@H](c2ccccc2)[C@H]2[C@H]1CCCCCN2C`, with 0.247%; and `CN(CCc1ccccn1)C(=O)Nc1cc(C(F)(F)F)c[nH]c1=O`, with 17.2%; and `O=S(=O)(c1ccccc1)N1CCCC(Cn2cncn2)C1` (stereo unspecified), with -4.28%. Then `CCC1CN(CC(=O)NC2(C#N)CCCC2)CCN1CCOC` (stereo unspecified), with 4.56%; and `N#Cc1cccnc1N1CCC(Nc2ccccc2)C1` (stereo unspecified), with -3.37%.

For the compound `N#CC1(NC(=O)c2nccc3ccccc23)CCC2(CC1)OCCO2`, the cytotoxicity at 10 µM is 2.48%.

On to `COc1ccc2c(c1)CN(c1nc(C)cc(C)n1)CC2`, for which the cytotoxicity at 10 µM is -0.734%. As for `CCN(CC)c1ccc(CNC(=O)c2cccc(C)n2)cn1`, the figure is 9.47%; as for `Cc1nc(C)c(C(=O)N(C)Cc2cnn(C)c2)s1`, -1.57%; as for `CCOCCNC(=O)Cc1cccc(I)c1`, 9.62%. As for `Cc1cnn(CC2CCCCN2CC(=O)Nc2nncs2)c1` (stereo unspecified), the figure is -0.208%; as for `CCN(C(c1cccnc1)c1ccc(F)cc1F)S(C)(=O)=O` (stereo unspecified), 10.8%; as for `Cc1ccc(C(=O)N2CCCN(C)c3ccc(F)cc32)o1`, -5.26%. Then `Cc1cnn(CC2CCCCN2C(=O)c2ccc(C#N)c(C)n2)c1` (stereo unspecified), with -1.18%. `Cn1[nH]c(C2CC2)c(-c2ccc3c(c2)OCO3)c1=N`: the cytotoxicity at 10 µM was -47.5%. Then `O=C(Nc1cccc(Cn2cccn2)c1)N1CCCC(N2CCCC2)C1` (stereo unspecified), with 4.13%. Then `NC(=O)C1CCN(Cc2ccc(S(=O)(=O)N3CCCC3)o2)CC1`, with 1.04%; and `CC(C)(C)CCN1CCN(Cn2nccc2-c2cccnc2)CC1`, with 23.2%; and `Cc1ccc(CCNC(=O)NC2CCN(CC(F)(F)F)C2=O)cn1` (stereo unspecified), with 4.75%. For `CCn1cc2c(n1)C(COC)CN(C(=O)COc1ccccc1C)C2` (stereo unspecified), the cytotoxicity at 10 µM was 0.719%. In the case of `Cc1ncoc1C(=O)N1CCn2c(COCC3CC3)cnc2C1C` (stereo unspecified), the cytotoxicity at 10 µM was -1.67%. Then `COCc1cc(CNCc2c(C)n(CC(C)C)c3ccccc23)n[nH]1`, with 12%; and `CC(C)[C@H]1CN(Cc2c[nH]nn2)C[C@@H]1NC(=O)C1CCOCC1`, with 22.3%; and `O=C(CN1CCC(c2ccccc2)CC1)NCc1cc2n(n1)CCNC2`, with 3.03%. Take `CC(C)c1nc(CNc2nccc(CCC(F)(F)F)n2)cs1`: the cytotoxicity at 10 µM is 1.24%. Consider `O=C(c1ccncc1Cl)N1CCN(Cc2ccco2)C(CCO)C1` (stereo unspecified), for which the cytotoxicity at 10 µM is -9.84%. For `CCCn1cc(NC(=O)NCC2CCS(=O)(=O)C2)nn1` (stereo unspecified), the cytotoxicity at 10 µM came out at 0.186%. Then `O=C1CC2(CCN(Cc3ccc(C(F)(F)F)nc3)CC2)CN1`, with -6.33%; and `CNC(=O)c1ccc(-n2c(COCC(=O)O)nc3c(C)cccc32)o1`, with -3.33%; and `O=C(c1cc(Cn2ccc3ccccc32)[nH]n1)N1CCOCC1`, with -1.01%. As for `CC(C)(O)CCc1ccc(C(=O)NCCC2CCCOC2)cc1` (stereo unspecified), the figure is 0.782%. Then `CN(CCc1nc2cc(Cl)ccc2[nH]1)C(=O)c1ncn[nH]1`, with -53.7%; and `CCCS(=O)(=O)N[C@H]1CN(c2ncccc2C(N)=O)C[C@@H]1C(C)C`, with 5.78%; and `CCOCCn1nc(C)cc1C(=O)N1CC[C@@](O)(COC)C(C)(C)C1`, with -1.66%.

Turning to `Cc1cccc(OC2(C(=O)O)CCN(C(=O)CCc3ccco3)CC2)c1`, the cytotoxicity at 10 µM came out at 4.3%.

For `Cc1ncc(C(=O)N2CCCC(C(=O)CCc3ccccc3)C2)s1` (stereo unspecified), the cytotoxicity at 10 µM was determined as 19.4%. As for `Cc1nc(CN(C)C(=O)c2ccc(Cn3cnnn3)cc2)cs1`, the figure is -15.4%; as for `Cc1ccc(C(=O)N2CCCC3(C2)C(=O)N(C)c2ccccc23)c(=O)[nH]1` (stereo unspecified), -7.52%. Then `CC(=O)N1CCCC(C(=O)N2CCN(c3cnn(C)c(=O)c3)CC2)C1` (stereo unspecified), with 0.761%; and `CCc1cc(N[C@H]2CCC[C@H]2CO)n2nc(C)c(C)c2n1`, with 3.41%; and `CCOCC1CCN(C(=O)C(c2ccccc2F)N(C)C)CC1` (stereo unspecified), with 5.06%. As for `CC(C)(C)OC(=O)NC1CCCN(Cc2cccs2)C1` (stereo unspecified), the figure is -40.7%. With `Cc1nc(N2CCN(C(=O)c3ccccc3)CC2)cc(-n2ccnc2)n1`, the cytotoxicity at 10 µM is 0.0237%. As for `CCC(C)c1ccc(NC(=O)C2CCN(C(=O)COC)CC2)cc1` (stereo unspecified), the figure is -3.16%; as for `Cc1cc(CN[C@@H](C)C(N)=O)c(C)s1`, -6.55%. As for `CC(C)C(C)N(Cc1ccccn1)Cc1ccco1` (stereo unspecified), the figure is -1.99%; as for `O=C1Nc2ccccc2C12CCCN(Cc1ccncc1)C2` (stereo unspecified), 4.32%. As for `O=C(c1cnc2ccccc2c1)N1CCCC(O)(CN2CCCC2)C1` (stereo unspecified), the figure is 9.27%.

As for `c1ccc(-n2ccc(CNC3CCc4ncnn4C3)n2)cc1` (stereo unspecified), the cytotoxicity at 10 µM is -2.57%.

Take `Cc1cnn(CC2CCCN2C(=O)c2ccc(-n3cccn3)nc2)c1` (stereo unspecified): the cytotoxicity at 10 µM was -15.7%. Then `CCCc1nnc(NC(=O)Cc2c(C)nc(C)[nH]c2=O)s1`, with -10.7%; and `COc1ccc(CNCC2CCN(CC(C)O)CC2)c2ccccc12` (stereo unspecified), with -11.5%; and `CCc1ccc(C(=O)N2CCN(CC(C)O)CC2)o1` (stereo unspecified), with -8.18%.

On to `COc1cccc2cc(CNC(C)(C)C(=O)N3CCC(O)CC3)oc12`, for which the cytotoxicity at 10 µM is -12.2%. Then `CCOc1ccccc1-c1cc(N)[nH]n1`, with 5.75%; and `Cc1oncc1C(=O)NCc1cc(=O)n2c(n1)CN(C)CCC2`, with 5.02%; and `Cn1nc(C2CNCCO2)cc1CCOc1ccc(Cl)cc1` (stereo unspecified), with -7.72%.
